Where two headings read alike, the source gives them in different places.
Key:
[1] = target: DiscI (Discoidin I, isoform A) (Dictyostelium discoideum, UniProt P02886, S2A); test: Isothermal titration microcalorimetry; format: binding; details: ITC; for n (stoichiometry, fitted): n fitted to the curve for high affinity ligands
[2] = target: T1, DiscII (Discoidin II) (Dictyostelium discoideum, UniProt P42530); test: Isothermal titration microcalorimetry; format: binding; details: for -TΔS / -ΔG / -ΔH: DiscII, ITC, 25 °C, ligands marked c only one experiment
T1 sequence (P42530 1-257): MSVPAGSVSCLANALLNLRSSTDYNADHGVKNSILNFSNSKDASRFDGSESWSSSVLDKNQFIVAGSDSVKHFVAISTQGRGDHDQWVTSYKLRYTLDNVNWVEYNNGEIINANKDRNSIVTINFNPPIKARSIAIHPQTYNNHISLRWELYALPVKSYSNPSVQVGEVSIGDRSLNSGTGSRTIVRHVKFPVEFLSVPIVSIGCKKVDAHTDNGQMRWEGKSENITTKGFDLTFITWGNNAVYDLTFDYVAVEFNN
Procedure, shortened: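 Run on a VP-ITC at 25 °C in 20 mM Tris-HCl pH 7.5, 150 mM NaCl, with sugar and protein in the same buffer. Thirty 10 μL injections of 2–40 mM sugar, 5 min apart, went into 0.15 mM lectin in the cell, stirred at 310 rpm. Sugar-into-buffer controls were run. Data were fitted to a single-site model giving Ka and ΔH (n fixed at 1 for weak ligands), with ΔG and ΔS derived. Runs were at least duplicated, or single where material was short.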

[3] = target: T1, DiscII (Discoidin II); test: Glycan microarray analysis of Alexa 488-labelled DiscII; format: binding; details: DiscII at 0.5 μg ml^-1; printed glycan arrays version 3.1
Procedure, shortened: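 Recombinant protein labelled with Alexa Fluor 488-TFP following the maker's protocol, then desalted on a polyacrylamide column. Screened on the Consortium for Functional Glycomics printed array v3.1 by the standard procedure, over 0.01–200 μg ml^-1 lectin. Binding read as fluorescence intensity.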

[4] = target: DiscI (Discoidin I) (Dictyostelium discoideum, UniProt P02886, S2A); test: Glycan microarray analysis of Alexa 488-labelled DiscI; format: binding; details: DiscI at 0.04 μg ml^-1; printed glycan arrays version 3.1
Sequence of DiscI (Discoidin I) (P02886 whole entry S2A): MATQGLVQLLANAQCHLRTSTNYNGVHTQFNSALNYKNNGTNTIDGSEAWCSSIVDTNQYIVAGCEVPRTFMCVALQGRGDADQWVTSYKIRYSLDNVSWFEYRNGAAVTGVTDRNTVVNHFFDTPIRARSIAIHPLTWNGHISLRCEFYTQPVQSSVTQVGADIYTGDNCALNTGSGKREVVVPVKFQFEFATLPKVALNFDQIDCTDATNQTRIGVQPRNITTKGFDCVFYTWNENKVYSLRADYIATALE

[5] = target: T1, DiscII (Discoidin II); details: ITC, taken from ref [29]; cited from earlier work
[6] = KD, 20 mM Tris-HCl pH 7.5, 150 mM NaCl, 25 °C, averaged over two or three experiments
[7] = 20 mM Tris-HCl pH 7.5, 150 mM NaCl, 25 °C, averaged over two or three experiments

Sequence of DiscI (Discoidin I, isoform A) (P02886 whole entry S2A, canonical isoform): as the sequence (P02886 whole entry S2A) above

Question: What does the source list for `O=C[C@H](O)[C@@H](O)[C@@H](O)[C@H](O)CO` [Galactose, galactose]?
Answer: -TΔS ([1]; 25 °C): 4.09 ± 1.79 kcal/mol; -ΔG ([1]; 25 °C): 3.3 ± 0.024 kcal/mol; -ΔH ([1]; 25 °C): 7.41 ± 1.77 kcal/mol; Kd [1, 6]: 3770 ± 200 µM; Kd ([1]; Kd): 3000 to 4000 µM

Question: What does the source list for `CC(=O)N[C@H]1C(O)O[C@H](CO)[C@@H](O[C@@H]2O[C@H](CO)[C@H](O)[C@H](O)[C@H]2O)[C@@H]1O` (stereo partly drawn) [Gal1β1-4GlcNAc (LacNAc), Galβ1-4GlcNAc]?
Answer: Kd (in words) [1]: millimolar range; -TΔS ([1]; 25 °C): 5.57 ± 0.478 kcal/mol; -ΔG ([1]; 25 °C): 3.59 ± 0.048 kcal/mol; -ΔH ([1]; 25 °C): 9.18 ± 0.526 kcal/mol; Kd [1, 6]: 2390 ± 170 µM; Kd [2]: 1220 ± 23 µM; -TΔS [2]: 4.9 ± 0.096 kcal/mol; -ΔG [2]: 3.99 ± 0.12 kcal/mol

Question: For `CC(=O)N[C@H]1[C@H](OC[C@H]2OC(O)[C@H](NC(C)=O)[C@@H](O)[C@H]2O)O[C@H](CO)[C@@H](O[C@@H]2O[C@H](CO)[C@H](O)[C@H](O)[C@H]2O)[C@@H]1O` (stereo partly drawn) [Galβ1-4GlcNAcβ1-6GalNAc (n° 149), Galβ1-4GlcNAcβ1-6GalNAc], which “binding on glycan array (fluorescence intensity, in words)” value (“binding on glycan array” for short) [3] is on record?
Answer: highest affinity

Question: For `CC(=O)N[C@H]1[C@H](O[C@H]2[C@@H](O)[C@@H](CO)OC(O)[C@@H]2O)O[C@H](CO)[C@H](O)[C@@H]1O` (stereo partly drawn) [GalNAcβ1-3Gal], which “increase in DiscI affinity when compared to GalNAc monosaccharide” value [1] is on record?
Answer: tenfold increase

Question: What about the “-TΔS” value ([1]; 25 °C) of the same compound?
Answer: 6.886 ± 0.669 kcal/mol

Question: And the “-ΔG” value ([1]; 25 °C)?
Answer: 5.86 ± 0.072 kcal/mol

Question: What about the “-ΔH” value ([1]; 25 °C) of the same compound?
Answer: 12.7 ± 0.693 kcal/mol

Question: What about the “n (stoichiometry, fitted)” value [1] of the same compound?
Answer: 0.81 ± 0.01

Question: And the Kd [1, 6]?
Answer: 49.4 ± 1.5 µM

Question: What about the Kd ([1]; Kd) of the same compound?
Answer: ~50 µM

Question: What about the Kd [2] of the same compound?
Answer: 1110 µM

Question: And the “-TΔS” value [2]?
Answer: 6.88 kcal/mol

Question: And the “-ΔG” value [2]?
Answer: 4.02 kcal/mol

Question: What about the “-ΔH” value [2] of the same compound?
Answer: 10.9 kcal/mol

Question: What about the “binding on glycan array” value [4] of the same compound?
Answer: less strongly

Question: Which Kd [1, 7] does the source give for `COC1OC(CO)C(O)C(O)C1O` (stereo not drawn) [βMeGalactoside, β–Methyl-galactoside] here?
Answer: 2960 ± 270 µM

Question: And the “-TΔS” value ([1]; 25 °C)?
Answer: 6.19 ± 0.526 kcal/mol

Question: What about the “-ΔG” value ([1]; 25 °C) of the same compound?
Answer: 3.44 ± 0.048 kcal/mol

Question: And the “-ΔH” value ([1]; 25 °C)?
Answer: 9.63 ± 0.574 kcal/mol

Question: And the “-TΔS” value [5]?
Answer: 1.6 kcal/mol

Question: What about the “-ΔG” value [5] of the same compound?
Answer: 4.16 kcal/mol

Question: And the “-ΔH” value [5]?
Answer: 5.81 kcal/mol

Question: What about the Kd [5] of the same compound?
Answer: 952 µM

Question: What does the source list for `CO[C@H]1O[C@H](CO)[C@H](O)[C@H](O)[C@H]1O` [αMeGalactoside]?
Answer: Kd [1, 7]: 8390 ± 700 µM; -TΔS ([1]; 25 °C): 7.29 ± 1.46 kcal/mol; -ΔG ([1]; 25 °C): 2.82 ± 0.048 kcal/mol; -ΔH ([1]; 25 °C): 10.1 ± 1.41 kcal/mol

Question: For `CC(=O)N[C@H]1C(O)O[C@H](CO)[C@H](O)[C@@H]1O[C@@H]1O[C@H](CO)[C@H](O)[C@H](O)[C@H]1O` (stereo partly drawn) [Gal1β-3GalNAc, Galβ1-3GalNAc], which “increase in DiscI affinity when compared to GalNAc monosaccharide” value [1] is on record?
Answer: tenfold increase

Question: What about the “-TΔS” value ([1]; 25 °C) of the same compound?
Answer: 4.66 ± 0.359 kcal/mol

Question: What about the “-ΔG” value ([1]; 25 °C) of the same compound?
Answer: 6.24 ± 0.096 kcal/mol

Question: What about the “-ΔH” value ([1]; 25 °C) of the same compound?
Answer: 10.9 ± 0.263 kcal/mol

Question: What about the “n (stoichiometry, fitted)” value [1] of the same compound?
Answer: 1.03± 0.01

Question: And the Kd [1, 6]?
Answer: 27.2 ± 4.6 µM

Question: What about the Kd ([1]; Kd) of the same compound?
Answer: 27 µM

Question: And the Kd [2]?
Answer: 1380 µM

Question: What about the “-TΔS” value [2] of the same compound?
Answer: 6.21 kcal/mol

Question: And the “-ΔG” value [2]?
Answer: 3.9 kcal/mol

Question: And the “-ΔH” value [2]?
Answer: 10.1 kcal/mol

Question: And the “binding on glycan array” value [4]?
Answer: binds

Question: What does the source list for `CC(=O)N[C@H]1C(O)O[C@H](CO)[C@H](O)[C@@H]1O` (mixture of isomers) [GalNAc, N-acetylgalactosamine]?
Answer: Kd [1]: 300 µM; Kd [1, 7]: 302 ± 27 µM; -TΔS ([1]; 25 °C): 3.18 ± 1.43 kcal/mol; -ΔG ([1]; 25 °C): 4.78 ± 0.048 kcal/mol; -ΔH ([1]; 25 °C): 7.98 ± 1.39 kcal/mol; -TΔS [5]: 0.837 kcal/mol; -ΔG [5]: 4.02 kcal/mol; -ΔH [5]: 4.85 kcal/mol; Kd [5]: 1120 µM

Question: For `CC(=O)NC1C(OC2C(O)C(CO)OC(O)C2NC(C)=O)OC(CO)C(O)C1O` (stereo not drawn) [GlcNAcβ1-3GalNAc (n° 159), GlcNAcβ1-3GalNAc], which “binding on glycan array” value [4] is on record?
Answer: binds

Source: PMC2975065 (Journal of molecular biology, 2010)
